Published values of several laboratories.
Converted amounts (≈) assume the structure as drawn.

SMILES | organism | assay | test system | setting | quantity | value
CO/N=C(\C(=O)N[C@@H]1C(=O)N2C(C(=O)O)=C(CSc3nc(=O)c(=O)[nH]n3C)CS[C@H]12)c1csc(N)n1 | Salmonella enterica | microbial growth | ENTERITIDIS | 20 h, pH 7 | MIC | 0.0625 µg/mL (≈ 0.113 µM)
O=C1NC(=S)N/C1=C\c1ccc(-c2ccc(N(c3ccccc3)c3ccccc3)cc2)cc1 | Bacillus cereus | microbial killing, broth dilution | ATCC10876 | – | MBC | > 1000 µg/mL
CNC1=C([N+](=O)[O-])C2(C(=O)Nc3ccccc32)C2=C(O1)C(=O)c1ccccc1C2=O (stereo not shown) | Salmonella enterica | microbial killing | TYPHIMURIUM | – | MBC | ≤ 1000 µg/mL
CCN1CCN(c2cc3c(cc2F)c(=O)c(C(=O)O)cn3C2CC2)CC1 | Salmonella enterica | microbial growth | ENTERITIDIS | 20 h, pH 5.5 | MIC | 0.25 µg/mL (≈ 0.696 µM)
C=C[C@@]1(C)C=C2CC[C@@H]3[C@](C)(CCC[C@@]3(C)C(=O)O)[C@H]2CC1 | Helicobacter pylori | microbial growth, broth dilution | – | 15.63 µg/mL | inhibition | 86.3%
COc1c(N2C[C@@H]3CCCN[C@@H]3C2)c(F)cc2c(=O)c(C(=O)O)cn(C3CC3)c12 | Salmonella enterica | microbial growth | ATCC13311 TYPHIMURIUM | – | MIC90 | 0.49 µg/mL (≈ 1.22 µM)
O=C1NC(=S)N/C1=C\c1c2ccccc2c(-c2ccc(N(c3ccccc3)c3ccccc3)cc2)c2ccccc12 | Bacillus cereus | microbial growth, broth dilution | ATCC10876 | – | MIC | > 1000 µg/mL
O=c1cc(-c2ccc(O)cc2)oc2cc(O)cc(O)c12 | Helicobacter pylori | microbial growth, broth dilution | – | 125 µg/mL | inhibition | 100%
COc1cc(Cc2cnc(N)nc2N)cc(OC)c1OC | Salmonella enterica | microbial growth | F98, TYPHIMURIUM | 20 h, pH 7.2 | MIC | 0.25 µg/mL (≈ 0.861 µM)
O=C1NC(=S)S/C1=C\c1ccc(-c2ccc(N(c3ccccc3)c3ccccc3)cc2)c2ccccc12 | Bacillus cereus | microbial killing, broth dilution | ATCC10876 | – | MBC | > 1000 µg/mL
[H]/N=C(/N)N[C@H]1[C@H](O)[C@@H](O)[C@H](O[C@@H]2O[C@@H](C)[C@](O)(C=O)[C@H]2O[C@@H]2O[C@@H](CO)[C@H](O)[C@@H](O)[C@@H]2NC)[C@@H](N/C(N)=N\[H])[C@@H]1O | Salmonella enterica | microbial growth | – | 20 h, pH 7 | MIC | 64 µg/mL (≈ 110 µM)
COc1ccc(-c2cc(=O)c3c(O)cc(O[C@@H]4O[C@H](CO)[C@@H](O)[C@H](O)[C@H]4O)cc3o2)cc1O | Helicobacter pylori | microbial growth, broth dilution | – | 62.5 µg/mL | inhibition | 100%
CC1(C)S[C@@H]2[C@H](NC(=O)[C@H](N)c3ccccc3)C(=O)N2[C@H]1C(=O)O | Salmonella enterica | microbial growth, agar dilution | ATCC13311 TYPHIMURIUM | 26.93 µM | inhibition | 100%
C[C@@H](O)[C@H]1C(=O)N2C(C(=O)O)=C(S[C@@H]3CN[C@H](C(=O)N(C)C)C3)[C@H](C)[C@H]12 | Salmonella enterica | microbial growth, broth dilution | – | clinical isolate | MIC | ≤ 0.5 µg/mL
COC(=O)c1ccc(O)cc1 | Helicobacter pylori | microbial growth, broth dilution | – | 125 µg/mL | inhibition | 100%
O=C(O)CN1C(=O)/C(=C/c2c3ccccc3c(-c3ccc(N(c4ccccc4)c4ccccc4)cc3)c3ccccc23)SC1=S | Bacillus cereus | microbial growth, broth dilution | ATCC10876 | – | MIC | > 1000 µg/mL
O=c1cc(-c2ccc(O)c(O)c2)oc2cc(O)cc(O)c12 | Helicobacter pylori | microbial growth, broth dilution | – | 31.25 µg/mL | inhibition | 100%
O=C(O)c1cn(C2CC2)c2cc(N3CCNCC3)c(F)cc2c1=O | Salmonella enterica | microbial growth | ENTERITIDIS | 20 h, pH 7.2 | MIC | 0.0156 µg/mL (≈ 0.0471 µM)
O=C(O)CN1C(=O)/C(=C/c2ccc(-c3ccc(N(c4ccccc4)c4ccccc4)cc3)cc2)NC1=S | Bacillus cereus | microbial killing, broth dilution | ATCC10876 | – | MBC | 250 µg/mL (≈ 494 µM)
CC1(C)S[C@@H]2[C@H](NC(=O)[C@H](N)c3ccccc3)C(=O)N2[C@H]1C(=O)O | Salmonella enterica | microbial growth | ENTERITIDIS | 20 h, pH 5.5 | MIC | 1 µg/mL (≈ 2.86 µM)
O=C(O)CN1C(=O)/C(=C/c2ccc(-c3ccc(N(c4ccccc4)c4ccccc4)cc3)c3ccccc23)SC1=S | Bacillus cereus | microbial killing, broth dilution | ATCC10876 | – | MBC | > 1000 µg/mL
Cc1cc(NS(=O)(=O)c2ccc(N)cc2)no1 | Salmonella enterica | microbial growth | ENTERITIDIS | 20 h, pH 7 | MIC | 64 µg/mL (≈ 253 µM)
O=C(O)CN1C(=O)/C(=C/c2ccc(-c3ccc(N(c4ccccc4)c4ccccc4)cc3)cc2)SC1=S | Bacillus cereus | microbial killing, broth dilution | ATCC10876 | – | MBC | 31.3 µg/mL (≈ 59.9 µM)
CCn1cc(C(=O)O)c(=O)c2ccc(C)nc21 | Salmonella enterica | microbial growth | – | 20 h, pH 7 | MIC | 2 µg/mL (≈ 8.61 µM)
O=C(O)c1ccc(O)cc1 | Helicobacter pylori | microbial growth, broth dilution | – | 31.25 µg/mL | inhibition | 100%
